ChEMBL document CHEMBL4627265, “Optimization of 8-oxoadenines with toll-like-receptor 7 and 8 activity” (Bioorg Med Chem Lett, 2020)
Activity calls are given as the source filed them. The calls are words filed in the database; no cut-off is given here.

Experiments:
Format in all cases: cell-based
[1] = molecular target: T1, Toll-like receptor 7 (Homo sapiens) (UniProt Q9NYK1); assay: Agonist activity at TLR7 in human PBMC assessed as induction of plasmacytoid dendritic cell maturation by measuring CD86 level at 0.1 uM after 6 hrs by flow cytometry
T1 sequence (whole entry): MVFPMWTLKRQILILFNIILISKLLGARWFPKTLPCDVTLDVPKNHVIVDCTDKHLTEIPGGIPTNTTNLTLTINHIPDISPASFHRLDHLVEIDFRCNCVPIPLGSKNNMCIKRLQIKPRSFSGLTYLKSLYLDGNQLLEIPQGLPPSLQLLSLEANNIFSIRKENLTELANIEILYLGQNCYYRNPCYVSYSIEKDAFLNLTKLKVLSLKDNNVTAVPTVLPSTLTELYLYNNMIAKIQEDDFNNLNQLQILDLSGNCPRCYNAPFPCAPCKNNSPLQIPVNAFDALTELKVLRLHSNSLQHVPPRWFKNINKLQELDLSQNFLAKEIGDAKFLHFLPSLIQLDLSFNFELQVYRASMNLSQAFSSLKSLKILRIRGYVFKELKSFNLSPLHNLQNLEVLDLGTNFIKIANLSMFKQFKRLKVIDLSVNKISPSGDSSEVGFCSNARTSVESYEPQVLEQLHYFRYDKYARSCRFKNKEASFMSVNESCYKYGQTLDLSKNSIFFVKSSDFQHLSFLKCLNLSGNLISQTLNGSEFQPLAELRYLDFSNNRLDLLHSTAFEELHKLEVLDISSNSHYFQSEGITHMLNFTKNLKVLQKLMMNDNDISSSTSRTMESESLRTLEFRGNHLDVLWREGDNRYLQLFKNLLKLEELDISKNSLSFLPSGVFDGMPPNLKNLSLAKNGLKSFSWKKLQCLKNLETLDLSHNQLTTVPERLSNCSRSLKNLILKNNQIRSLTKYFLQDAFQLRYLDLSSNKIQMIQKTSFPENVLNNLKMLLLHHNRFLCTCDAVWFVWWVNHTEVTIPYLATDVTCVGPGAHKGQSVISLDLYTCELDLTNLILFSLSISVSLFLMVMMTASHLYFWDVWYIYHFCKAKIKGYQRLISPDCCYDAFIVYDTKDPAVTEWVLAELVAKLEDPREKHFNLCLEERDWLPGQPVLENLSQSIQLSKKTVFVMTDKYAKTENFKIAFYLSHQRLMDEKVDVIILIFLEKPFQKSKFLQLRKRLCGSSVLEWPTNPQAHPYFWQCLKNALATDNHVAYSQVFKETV
Procedure, shortened: (§1)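 hPBMCs stimulated 6 h at a single 0.1 μM dose; HLA-DR, MHC-I, CD80 and CD86 on mDCs and pDCs measured by flow cytometry, expressed as fold change versus unstimulated cells. Mean ± SD of three independent experiments in three different donors.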

[2] = molecular target: T1, Toll-like receptor 7 (Homo sapiens); assay: Agonist activity at TLR7 in human PBMC assessed as induction of plasmacytoid dendritic cell maturation by measuring HLA-DR level at 0.1 uM after 6 hrs by flow cytometry; procedure, shortened: as §1
[3] = molecular target: T2, Toll-like receptor 8 (Homo sapiens) (UniProt Q9NR97); assay: Agonist activity at TLR8 in human PBMC assessed as induction of myeloid dendritic cell maturation by measuring MHC-1 level at 0.1 uM after 6 hrs by flow cytometry; procedure, shortened: as §1
T2 sequence (whole entry): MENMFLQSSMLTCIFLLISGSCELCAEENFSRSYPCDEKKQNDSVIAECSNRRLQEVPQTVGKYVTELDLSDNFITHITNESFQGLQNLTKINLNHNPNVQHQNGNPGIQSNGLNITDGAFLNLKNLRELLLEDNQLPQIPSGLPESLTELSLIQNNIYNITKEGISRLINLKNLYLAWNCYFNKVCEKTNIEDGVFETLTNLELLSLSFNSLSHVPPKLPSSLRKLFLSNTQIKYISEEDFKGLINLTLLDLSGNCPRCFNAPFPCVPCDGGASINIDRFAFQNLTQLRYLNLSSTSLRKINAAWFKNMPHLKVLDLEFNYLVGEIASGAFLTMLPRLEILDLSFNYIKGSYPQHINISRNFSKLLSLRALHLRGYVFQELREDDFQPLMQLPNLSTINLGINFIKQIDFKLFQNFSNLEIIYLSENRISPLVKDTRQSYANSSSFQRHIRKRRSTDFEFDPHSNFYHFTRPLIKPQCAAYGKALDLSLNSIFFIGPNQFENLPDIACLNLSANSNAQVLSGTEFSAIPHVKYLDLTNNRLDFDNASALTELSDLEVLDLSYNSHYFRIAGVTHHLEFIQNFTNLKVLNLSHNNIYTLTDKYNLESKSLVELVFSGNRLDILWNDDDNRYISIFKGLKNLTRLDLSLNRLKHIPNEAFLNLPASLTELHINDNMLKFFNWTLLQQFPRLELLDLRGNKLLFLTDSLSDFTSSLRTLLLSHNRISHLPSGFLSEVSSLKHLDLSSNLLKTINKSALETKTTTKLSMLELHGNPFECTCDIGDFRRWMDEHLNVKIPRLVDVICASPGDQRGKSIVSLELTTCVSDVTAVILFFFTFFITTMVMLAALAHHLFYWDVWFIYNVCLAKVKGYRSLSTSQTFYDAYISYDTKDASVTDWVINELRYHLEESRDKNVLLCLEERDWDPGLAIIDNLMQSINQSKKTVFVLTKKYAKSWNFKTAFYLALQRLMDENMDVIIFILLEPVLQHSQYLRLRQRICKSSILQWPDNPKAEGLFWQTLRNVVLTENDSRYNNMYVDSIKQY

[4] = molecular target: T2, Toll-like receptor 8 (Homo sapiens); assay: Agonist activity at TLR8 in human PBMC assessed as induction of myeloid dendritic cell maturation by measuring HLA-DR level at 0.1 uM after 6 hrs by flow cytometry; procedure, shortened: as §1
[5] = molecular target: T2, Toll-like receptor 8 (Homo sapiens); assay: Agonist activity at TLR8 in human PBMC assessed as induction of myeloid dendritic cell maturation by measuring CD80 level at 0.1 uM after 6 hrs by flow cytometry; procedure, shortened: as §1
[6] = molecular target: Toll-like receptor 3 (Homo sapiens) (UniProt O15455); assay: Agonist activity at human TLR3 expressed in HEK293 cells by SEAP reporter gene assay
Chain of Toll-like receptor 3 (Homo sapiens) (O15455 whole entry): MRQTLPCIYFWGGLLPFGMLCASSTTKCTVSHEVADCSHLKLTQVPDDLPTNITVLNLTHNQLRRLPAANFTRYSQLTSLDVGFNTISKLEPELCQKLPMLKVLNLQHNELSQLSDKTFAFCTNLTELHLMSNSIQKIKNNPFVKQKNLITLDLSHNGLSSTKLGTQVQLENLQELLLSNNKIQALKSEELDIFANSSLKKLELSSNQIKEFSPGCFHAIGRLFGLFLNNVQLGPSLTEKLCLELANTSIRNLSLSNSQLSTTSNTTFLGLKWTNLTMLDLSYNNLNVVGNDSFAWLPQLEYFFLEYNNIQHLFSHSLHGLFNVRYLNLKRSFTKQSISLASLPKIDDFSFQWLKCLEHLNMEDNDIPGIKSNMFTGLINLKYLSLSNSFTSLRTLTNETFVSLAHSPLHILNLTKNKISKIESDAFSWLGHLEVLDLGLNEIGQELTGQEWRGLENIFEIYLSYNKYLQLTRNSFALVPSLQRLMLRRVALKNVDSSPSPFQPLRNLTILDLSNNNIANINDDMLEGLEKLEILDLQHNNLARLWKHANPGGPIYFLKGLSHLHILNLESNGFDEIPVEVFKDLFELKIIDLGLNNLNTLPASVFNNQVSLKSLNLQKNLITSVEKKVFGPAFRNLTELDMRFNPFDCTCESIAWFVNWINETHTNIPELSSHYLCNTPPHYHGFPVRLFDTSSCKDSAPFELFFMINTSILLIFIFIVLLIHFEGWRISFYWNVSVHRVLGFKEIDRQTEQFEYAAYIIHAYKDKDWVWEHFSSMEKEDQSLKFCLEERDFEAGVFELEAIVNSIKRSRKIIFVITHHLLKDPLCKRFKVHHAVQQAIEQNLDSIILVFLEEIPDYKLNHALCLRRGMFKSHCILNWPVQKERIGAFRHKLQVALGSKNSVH

Activity [1]: inactive
Activity [2]: inactive
Activity [3]: inactive
Activity [4]: inactive
Activity [5]: inactive
Activity [6]: inactive
SMILES: Nc1nc(OCCCCO)nc2c1[nH]c(=O)n2CC1CCNCC1
